Laboratory results: ChEMBL document CHEMBL3817785, “Synthetic sulfoglycolipids targeting the serine-threonine protein kinase Akt” (Bioorg Med Chem, 2016)
pIC50: −log10 of the molar value. Blank lines part the entries; values can stand above or below the molecule they belong to. Activity calls are given as the source filed them. The rule behind the calls is not given here.

How the values were obtained:
[1] = biological target: T1, RAC-alpha serine/threonine-protein kinase (Homo sapiens, UniProt P31749); assay: Inhibition of human Akt1 PH domain using AKTide-2T as substrate at 100 uM by ELISA
T1 sequence (P31749 whole entry, the tested form may be a part): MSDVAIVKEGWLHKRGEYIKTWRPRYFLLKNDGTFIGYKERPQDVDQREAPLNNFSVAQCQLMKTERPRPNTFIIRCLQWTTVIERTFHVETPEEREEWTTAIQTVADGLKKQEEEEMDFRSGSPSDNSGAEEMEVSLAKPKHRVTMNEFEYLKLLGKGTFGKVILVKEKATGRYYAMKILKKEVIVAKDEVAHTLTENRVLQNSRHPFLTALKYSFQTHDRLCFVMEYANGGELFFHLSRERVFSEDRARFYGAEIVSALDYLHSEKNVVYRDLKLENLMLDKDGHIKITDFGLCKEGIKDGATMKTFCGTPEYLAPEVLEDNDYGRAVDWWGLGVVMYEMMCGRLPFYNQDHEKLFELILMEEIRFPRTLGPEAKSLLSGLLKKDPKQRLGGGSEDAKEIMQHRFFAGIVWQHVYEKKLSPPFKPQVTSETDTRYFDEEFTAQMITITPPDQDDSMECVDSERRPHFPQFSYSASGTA
Procedure, shortened: (§1)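 Kit ELISA: wells precoated with AKTide-2T; constitutively active human Akt1 (25 m units/well) plus compound in kinase buffer (100 µM final, or 1–250 µM for concentration-response), Mg2+/ATP added. Phospho-substrate detected by HRP anti-phospho-AKTide-2T antibody with TMB, A450.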

IGROV-1 = assay: (§2) Antiproliferative activity against human IGROV1 cells assessed as cell growth inhibition after 24 hrs by coulter counter method; format: functional, cell-based
Procedure, shortened: (§3)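 Seeded at 5000 cells/cm² in complete RPMI (10% serum), 37 °C, 5% CO2; next day serum-starved and drug-treated for 24 h, then complete medium restored for a further 48 h. Cells trypsinized and counted by Coulter counter 72 h after treatment start; survival vs untreated; IC50 = concentration inhibiting proliferation by 50%; duplicates, two independent experiments, mean ± SEM.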

Homo sapiens = organism: Homo sapiens; assay: (§4) Antiproliferative activity against PTEN-deficient human Nim1 cells expressing BRAF V600E mutant assessed as cell growth inhibition after 72 hrs by coulter counter method; format: functional
Procedure, shortened: (§5)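 Cells seeded in complete medium in 12-well plates: Nim-1 at 5000 cells/cm² and TPC-1 at 3000 cells/cm², both in DMEM + 10% FBS; K1 at 4000 cells/cm² in DMEM:Ham's F12:MCDB 105 (2:1:1) + 20% serum; 37 °C, 5% CO2. Next day, exposed to increasing concentrations or DMSO (0.5% final) for 72 h. Cells trypsinized and Coulter-counted; survival as % of untreated, duplicates; IC50 = 50% growth inhibition.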

[2] = biological target: RAC-alpha serine/threonine-protein kinase (Mus musculus) (UniProt P31750); assay: Inhibition of Akt phosphorylation in mouse NIH/3T3-K-RAS cells at 100 uM pretreated for 1 hr by Western blot analysis; format: cell-based
Chain of RAC-alpha serine/threonine-protein kinase (Mus musculus) (P31750 whole entry): as the sequence (P31749 whole entry, the tested form may be a part) above, with S2N, A50S, T100A, K112R, E117T, K389T, G410N, H415D counted along it
Procedure, shortened: (§6)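 K-ras-transformed NIH 3T3 cells (DMEM, 10% NBCS, 37 °C) plated at 3 x 10⁵ cells/mL, starved 16 h in 0.5% serum, pretreated 1 h with compound at 100 µM or DMSO, then stimulated with 10% serum for 30 min. Lysates (15 µg) on 8% SDS-PAGE, probed for phospho-Akt Ser473, reprobed for total Akt, actin loading control; ECL; densitometry from three experiments.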

[3] = biological target: RAC-alpha serine/threonine-protein kinase (Mus musculus) (UniProt P31750); assay: Inhibition of serum-stimulated Akt phosphorylation in mouse NIH/3T3-K-RAS cells at 100 uM pretreated for 1 hr followed by serum addition for 30 mins by Western blot analysis; format: cell-based; procedure, shortened: as §6
TPC1 [4] = assay: Antiproliferative activity against human TPC1 cells harboring RET/PTC-1 rearrangement assessed as cell growth inhibition after 72 hrs by coulter counter method; format: functional, cell-based; procedure, shortened: as §5
K1 [5] = assay: (§7) Antiproliferative activity against human K1 cells expressing BRAF V600E/PI3K E542K mutants assessed as cell growth inhibition after 72 hrs by coulter counter method; format: functional, cell-based; procedure, shortened: as §5
TPC1 [6] = assay: Antiproliferative activity against human TPC1 cells harboring RET/PTC-1 rearrangement assessed as cell growth inhibition at 50 uM after 72 hrs by coulter counter method relative to control; format: functional; settings: TPC1, 72 h, read-out: GI
Procedure, shortened: (§8)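 Cells plated in complete medium (TPC-1 3000 cells/cm², DMEM + 10% FBS; K1 4000 cells/cm², DMEM:Ham's F12:MCDB 105 2:1:1 + 20% serum), 37 °C, 5% CO2. Next day exposed to drug or DMSO (0.5% final) for 72 h; trypsinized, Coulter counted; % survival vs untreated; duplicates, two independent experiments, mean ± SEM; Student's two-tailed t test.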

[7] = biological target: T1, RAC-alpha serine/threonine-protein kinase; assay: Inhibition of Akt in human IGROV1 cells assessed as reduction in GSK3beta phosphorylation at Ser9 at 3 uM after 24 hrs by Western blot analysis; format: cell-based; settings: IGROV-1
Procedure, shortened: (§9)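 Seeded in complete RPMI; 24 h later serum-starved and exposed to drug or vehicle for 24 h; total protein extracted and immunoblotted for serine-phosphorylated GSK-3α, GSK-3β and BAD.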

K1 [8] = assay: Cytotoxicity against human K1 cells expressing BRAF V600E/PI3K E542K mutants assessed as vacuolated and granulated cytoplasm at 50 uM after 72 hrs by coulter counter method; format: functional, cell-based
[9] = biological target: T1, RAC-alpha serine/threonine-protein kinase; assay: Inhibition of Akt in human IGROV1 cells assessed as reduction in BAD phosphorylation at Ser136 at 3 uM after 24 hrs by Western blot analysis; format: cell-based; settings: IGROV-1; procedure, shortened: as §9
[10] = as §2; format: functional, cell-based; settings: IGROV-1, 24 h; procedure, shortened: as §3
[11] = biological target: T1, RAC-alpha serine/threonine-protein kinase; assay: Inhibition of human Akt1 PH domain using AKTide-2T as substrate by ELISA; procedure, shortened: as §1
[12] = Antiproliferative activity against human K1 cells expressing BRAF V600E/PI3K E542K mutants assessed as cell growth inhibition at 50 uM after 72 hrs by coulter counter method relative to control; format: functional; settings: K1, 72 h, read-out: GI; procedure, shortened: as §8
[13] = biological target: T1, RAC-alpha serine/threonine-protein kinase; assay: Inhibition of Akt in human IGROV1 cells assessed as reduction in GSK3alpha phosphorylation at Ser21 at 3 uM after 24 hrs by Western blot analysis; format: cell-based; settings: IGROV-1; procedure, shortened: as §9
[14] = biological target: T1, RAC-alpha serine/threonine-protein kinase; settings: 1 uM
[15] = as §4; format: functional; procedure, shortened: as §5
[16] = as §7; format: functional, cell-based; settings: K1, 72 h; procedure, shortened: as §5
[17] = biological target: T1, RAC-alpha serine/threonine-protein kinase; settings: IGROV-1, 3 to 10 uM
[18] = biological target: T1, RAC-alpha serine/threonine-protein kinase; settings: IGROV-1, 3 to 10 uM; remark: listed apart in the source
[19] = biological target: T1, RAC-alpha serine/threonine-protein kinase; settings: IGROV-1, 3 to 10 uM; remark: listed apart in the source

- inhibition [1]: 13%
Structure (SMILES): CCCCCC(=O)OCC(COC(=O)CCCCC)O[C@@H]1O[C@H](CS(=O)(=O)O)[C@@H](O)[C@H](O)[C@H]1O

- pIC50 [11]: 4.36
Structure (SMILES): CCCCCCCCCCCCCCCCCCOP(=O)([O-])OC1CC[N+](C)(C)CC1 [PERIFOSINE]

- inhibition [1]: 13%
Structure (SMILES): O=S(=O)(O)C[C@H]1O[C@@H](OC(CO)CO)[C@H](O)[C@@H](O)[C@@H]1O

- inhibition [1]: 31%
Structure (SMILES): CCCCCCCCCCCC(=O)OCC(CO)O[C@@H]1O[C@H](CS(=O)(=O)O)[C@@H](O)[C@H](O)[C@H]1O (some centres not stated)

- inhibition [1]: 7%
Structure (SMILES): CCCCCCCCCCCC(=O)OCC(COC(=O)CCCCCCCCCCC)O[C@@H]1O[C@H](CO)[C@@H](O)[C@H](O)[C@H]1O

The remaining lines, values behind:

Structure (SMILES): CCCCCCCCCCCCOS(=O)(=O)[O-].[Na+]
- inhibition [1]: inactive

Structure (SMILES): CCCCCCCCO[C@@H]1O[C@H](CN)[C@@H](O)[C@H](O)[C@H]1O
- growth inhibition (GI) (IGROV-1): inactive
- growth inhibition (GI) (Homo sapiens): inactive
- inhibition [2]: inactive
- inhibition [3]: inactive
- growth inhibition (GI) (TPC1 [4]): inactive
- growth inhibition (GI) (K1 [5]): inactive
- inhibition [1]: 6%

Structure (SMILES): CO[C@@H]1O[C@H](CS(=O)(=O)O)[C@@H](O)[C@H](O)[C@H]1O
- inhibition [1]: 28%

Structure (SMILES): CCCCCCCCCCCC(=O)OCC(COC(=O)CCCCCCCCCCC)O[C@@H]1O[C@H](CS(=O)(=O)O)[C@@H](O)[C@H](O)[C@H]1O
- inhibition [1]: 77%

Structure (SMILES): CCCCCCCCCCCCCCCCCC(=O)OCC(CO)O[C@@H]1O[C@H](CS(=O)(=O)O)[C@@H](O)[C@H](O)[C@H]1O (some centres not stated)
- inhibition of growth at 50 µM (TPC1 [6]): 30%
- inhibition [7]: Active
- Activity (K1 [8]): Active
- inhibition [9]: Active
- pIC50 [10]: 5.70
- growth inhibition (GI) (Homo sapiens): Dose-dependent effect
- pIC50 [11]: 4.50
- inhibition [11]: Dose-dependent effect
- inhibition of growth at 50 µM [12]: 30%
- inhibition [2]: Active
- inhibition [3]: 40%
- inhibition [13]: Active
- growth inhibition (GI) (TPC1 [4]): Dose-dependent effect
- growth inhibition (GI) (K1 [5]): Dose-dependent effect
- inhibition [1]: 86%

Structure (SMILES): CN[C@@H]1C[C@H]2O[C@@](C)([C@@H]1OC)n1c3ccccc3c3c4c(c5c6ccccc6n2c5c31)C(=O)NC4
- inhibition [14]: Active

Structure (SMILES): O=c1[nH]c2ccccc2n1C1CCN(Cc2ccc(-c3nc4cc5nc[nH]c5cc4nc3-c3ccccc3)cc2)CC1
- pIC50 [10]: 6.52
- pIC50 [15]: 5.52
- pIC50 (TPC1 [4]; TPC1, 72 h): 4.96
- pIC50 [16]: 5.00

Structure (SMILES): CCCCCC(=O)OCC(CO)O[C@@H]1O[C@H](CS(=O)(=O)O)[C@@H](O)[C@H](O)[C@H]1O (some centres not stated)
- inhibition [1]: 18%

Structure (SMILES): CCCCCCCCO[C@@H]1O[C@H](CS(=O)(=O)O)[C@@H](O)[C@H](O)[C@H]1O
- growth inhibition (GI) (IGROV-1): inactive
- growth inhibition (GI) (Homo sapiens): inactive
- inhibition [2]: inactive
- inhibition [3]: inactive
- growth inhibition (GI) (TPC1 [4]): inactive
- growth inhibition (GI) (K1 [5]): inactive
- inhibition [1]: 14%

Structure (SMILES): O=c1[nH]c2ccccc2n1C1CCN(Cc2ccc(-c3nc4cc5[nH]cnc5cc4nc3-c3ccccc3)cc2)CC1
- inhibition [17]: Active
- inhibition [18]: Active
- inhibition [19]: Active
- inhibition [1]: 89%
